Calls of active or inactive are those of the source. The rule behind the calls is not given here.
Legend:
Histamine H4 receptor [1] = biological target: T1, Histamine H4 receptor (Homo sapiens, UniProt Q9H3N8); test: Displacement of [3H]histamine from human H4R expressed in Sf9 cells co-expressing RGS19, Galphai2 and Gbeta1gamma2 after 60 mins by liquid scintillation counting
Histamine H1 receptor [2] = biological target: Histamine H1 receptor (Cavia porcellus, UniProt P31389); test: Antagonist activity at H1R in guinea pig ileum assessed as inhibition of histamine-induced muscle contraction after 15 mins; format: functional, tissue-based; conditions: read-out: pA2 (converted)
Chain of Histamine H1 receptor (Cavia porcellus, UniProt P31389) (P31389 whole entry): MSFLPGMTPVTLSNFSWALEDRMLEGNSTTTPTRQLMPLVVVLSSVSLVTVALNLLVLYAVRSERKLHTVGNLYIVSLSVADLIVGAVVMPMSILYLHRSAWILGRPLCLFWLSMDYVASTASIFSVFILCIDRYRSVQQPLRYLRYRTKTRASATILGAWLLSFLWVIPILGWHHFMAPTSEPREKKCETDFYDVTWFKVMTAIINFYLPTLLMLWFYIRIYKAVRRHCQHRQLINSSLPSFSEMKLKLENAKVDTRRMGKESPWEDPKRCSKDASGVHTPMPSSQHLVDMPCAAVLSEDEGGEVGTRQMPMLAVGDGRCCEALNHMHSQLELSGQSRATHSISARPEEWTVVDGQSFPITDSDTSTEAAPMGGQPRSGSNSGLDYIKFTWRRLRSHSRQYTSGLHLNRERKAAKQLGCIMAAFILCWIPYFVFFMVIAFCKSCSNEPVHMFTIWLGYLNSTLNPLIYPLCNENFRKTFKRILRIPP

[3] = biological target: Histamine H1 receptor (Cavia porcellus) (UniProt P31389); test: Partial agonist activity at H1R in guinea pig ileum assessed as inhibition of histamine-induced muscle contraction after 15 mins; format: functional, tissue-based
Chain of Histamine H1 receptor (Cavia porcellus) (P31389 whole entry): as above
How it was run: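 Isolated guinea-pig ileum, contraction induced by histamine; test ligand incubated 15 min before the histamine response.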

Histamine H1 receptor [4] = biological target: Histamine H1 receptor (Homo sapiens, UniProt P35367); test: biochemical; format: cell-based, Sf9
Chain of Histamine H1 receptor (Homo sapiens, UniProt P35367) (P35367 whole entry): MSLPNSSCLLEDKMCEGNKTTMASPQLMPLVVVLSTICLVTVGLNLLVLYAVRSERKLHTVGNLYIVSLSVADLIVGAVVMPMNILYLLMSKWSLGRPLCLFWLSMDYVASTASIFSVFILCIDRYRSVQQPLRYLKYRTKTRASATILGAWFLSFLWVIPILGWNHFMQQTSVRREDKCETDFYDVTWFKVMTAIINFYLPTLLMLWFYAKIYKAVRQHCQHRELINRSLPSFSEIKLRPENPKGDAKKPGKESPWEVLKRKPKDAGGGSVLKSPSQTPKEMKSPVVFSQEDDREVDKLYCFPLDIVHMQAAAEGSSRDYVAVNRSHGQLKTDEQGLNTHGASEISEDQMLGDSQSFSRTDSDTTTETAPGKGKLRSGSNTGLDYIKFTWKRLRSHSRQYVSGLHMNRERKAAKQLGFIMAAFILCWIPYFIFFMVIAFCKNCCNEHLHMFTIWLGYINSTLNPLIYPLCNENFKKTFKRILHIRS

Histamine H4 receptor [5] = biological target: T1, Histamine H4 receptor; test: Partial agonist activity at human H4R expressed in Sf9 cells co-expressing RGS19, Galphai2 and Gbeta1gamma2 assessed as stimulation of [35S]GTPgammaS binding; format: functional
Histamine H4 receptor [6] = biological target: T1, Histamine H4 receptor; test: Partial agonist activity at human H4R expressed in Sf9 cells co-expressing RGS19, Galphai2 and Gbeta1gamma2 assessed as stimulation of [35S]GTPgammaS binding relative to histamine; format: functional
Histamine H4 receptor [7] = biological target: T1, Histamine H4 receptor; test: Inverse agonist activity at human H4R expressed in Sf9 cells co-expressing RGS19, Galphai2 and Gbeta1gamma2 assessed as […] of [35S]GTPgammaS binding; format: functional
Histamine H4 receptor [8] = biological target: T1, Histamine H4 receptor; test: Inverse agonist activity at human H4R expressed in Sf9 cells co-expressing RGS19, Galphai2 and Gbeta1gamma2 assessed as […] of [35S]GTPgammaS binding relative to histamine; format: functional

T1 sequence (Q9H3N8 whole entry): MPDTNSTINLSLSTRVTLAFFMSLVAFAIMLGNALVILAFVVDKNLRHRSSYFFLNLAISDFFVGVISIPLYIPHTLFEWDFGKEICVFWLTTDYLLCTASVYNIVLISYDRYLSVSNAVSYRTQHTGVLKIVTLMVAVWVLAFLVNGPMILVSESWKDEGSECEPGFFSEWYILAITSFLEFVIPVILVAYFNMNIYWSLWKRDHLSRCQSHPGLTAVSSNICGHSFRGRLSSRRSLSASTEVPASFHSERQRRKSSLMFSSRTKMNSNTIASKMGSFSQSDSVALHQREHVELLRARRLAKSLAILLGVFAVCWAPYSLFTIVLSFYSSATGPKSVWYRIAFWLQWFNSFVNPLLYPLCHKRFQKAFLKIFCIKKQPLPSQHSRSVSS

| Structure (SMILES) | Ki (Histamine H4 receptor [1]) | Kb (Histamine H1 receptor [2]) | inhibition [3] | Ki (Histamine H1 receptor [4]) | EC50 (Histamine H4 receptor [5]) | Emax (Histamine H4 receptor [6]) | EC50 (Histamine H4 receptor [7]) | Emax (Histamine H4 receptor [8]) |
| --- | --- | --- | --- | --- | --- | --- | --- | --- |
| COc1ccc(CCN2CCC(Nc3nc4ccccc4n3Cc3ccc(F)cc3)CC2)cc1 [ASTEMIZOLE] | 7940 nM | – | – | – | – | – | – | – |
| COc1ccc(CN(CCN[C@H]2CCN(C(=O)c3cc4ccccc4[nH]3)C2)c2ccccn2)cc1 | 27500 nM | 8.51 nM | inactive | 457 nM | – | – | – | – |
| O=C(c1cc2ccccc2[nH]1)N1CCN(CCOC(c2ccccc2)c2ccccc2)CC1 | 17800 nM | – | inactive | 224 nM | – | – | – | – |
| O=C(c1cc2ccccc2[nH]1)N1CCN(CCN2CCC(Nc3nc4ccccc4n3Cc3ccc(F)cc3)CC2)CC1 | 10500 nM | – | – | 5.5 nM | – | – | – | – |
| COc1ccc(CN(CCN2CCN(C(=O)c3nc4ccccc4[nH]3)CC2)c2ccccn2)cc1 | 22400 nM | 7.24 nM | inactive | 603 nM | – | – | – | – |
| COc1ccc(CN(CCN2CCN(C(=O)c3cc4cc(Cl)ccc4[nH]3)CC2)c2ccccn2)cc1 | 15800 nM | 20.4 nM | inactive | 776 nM | – | – | – | – |
| COc1ccc(CN(CCN2CCN(C(=O)c3cc4ccccc4[nH]3)CC2)c2ccccn2)cc1 | 5890 nM | 10.7 nM | inactive | 170 nM | 105000 nM | 88% | – | – |
| COc1ccc(CN(CCN(C)CCN2CCN(C(=O)c3cc4ccccc4[nH]3)CC2)c2ccccn2)cc1 | 8910 nM | 4.9 nM | inactive | 7.08 nM | – | – | > 100000 nM | < -1% |
| COc1ccc(CN(CCN(C)CC(C)Nc2ccc3[nH]c(C(=O)N4CCN(C)CC4)cc3c2)c2ccccn2)cc1 (racemic) | 14100 nM | 12.6 nM | inactive | 214 nM | – | – | – | – |
| COc1ccc(CN(CCN(C)CCN2CCN(C(=O)c3cc4cc(Cl)ccc4[nH]3)CC2)c2ccccn2)cc1 | 6760 nM | 7.59 nM | inactive | 100 nM | – | – | – | – |
| CN1CCN(C(=O)c2nc3ccccc3[nH]2)CC1 | 288 nM | – | – | – | – | – | – | – |
